Source: PubChem BioAssay
KCNQ1 pot: potentiates or activates the human KCNQ1 potassium channel | P51787 | CHO-K1 KCNQ1, thallium flux FluxOR fluorescence; hits give high values | B-score at 10 µM | hit rate 0.35% among 310,000;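 active means fluorescence ratio B-score, a plate-corrected score, at least three library SD, with initial intensity B-score within 5 SD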
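Assay system: CHO-K1 cells stably expressing KCNQ1. Medium: assay buffer for compound exposure, DMSO matched across wells. Timing: 37 °C overnight plating, 90-min dark dye load, 20-min compound pretreatment. Signal: kinetic FluxOR fluorescence, 10 s baseline plus 110 s post-stimulus.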
KCNQ1 inh: human KCNQ1 channel inhibition; hit rate 1.3% among 310,000; B-score at 10 µM; CHO-K1 KCNQ1, FluxOR thallium flux fluorescence; hits give high values; P51787;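 active means compounds whose thallium flux B-score, printed positive for inhibition, exceeds three library SD while starting fluorescence stays within three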;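 further: channel opened by potassium depolarization with thallium stimulus after 20 min compound exposure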
KCNK9 inh: human KCNK9 channel inhibition; B-score at 10 µM; hit rate 1.2% among 310,000; HEK293 KCNK9, FluxOR thallium flux fluorescence; hits give low values; AID 488922; Q9NPC2;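 active means ratio B-score over 3 SD below the library mean, with starting fluorescence within 5 SD of its mean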;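 further: negative B-score means less thallium flux so channel inhibition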
KCNK3 block: human KCNK3 channel inhibition, primary screen | O14649 | CHO-KCNK3 thallium flux, FluxOR fluorescence; hits give low values | B-score at 10 µM | hit rate 0.84% among 340,000 | AID 602410;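 active means B-score under library mean minus 4 SD, starting fluorescence ratio at most library mean plus 5 SD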;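 further: more negative B-score means stronger inhibition of thallium flux through KCNK3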
hERG protect: hERG (human) protection from proarrhythmic block. Q12809. CHO-hERG, FluxOR thallium flux, dofetilide IC70 present. activation (rescue from dofetilide block), less the hit threshold, % at 10 µM. hit rate 0.51% among 310,000. AID 1511;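 active means activation above the mean of controls blocked by dofetilide plus 5 SD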;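 further: thallium influx through hERG after potassium depolarization seen as dye fluorescence rise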
Kir21 inh: blocks the mouse Kir2.1 inward-rectifier potassium channel | HEK293-Kir2.1, FluxOR thallium flux fluorescence; hits give low values | B-score at 10 µM | hit rate 0.85% among 310,000;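 active means fluorescence ratio B-score at or below minus 3 SD of library scores, with starting-brightness B-score within 2 SD, cut at about -4.2 in these data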;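 further: channel flux triggered by added potassium and thallium sulfate stimulus; B-score of peak minus minimum fluorescence over baseline after thallium stimulus; more negative B-score means stronger Kir2.1 block with less thallium influx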
Target sequence (P35561 whole entry, looked up): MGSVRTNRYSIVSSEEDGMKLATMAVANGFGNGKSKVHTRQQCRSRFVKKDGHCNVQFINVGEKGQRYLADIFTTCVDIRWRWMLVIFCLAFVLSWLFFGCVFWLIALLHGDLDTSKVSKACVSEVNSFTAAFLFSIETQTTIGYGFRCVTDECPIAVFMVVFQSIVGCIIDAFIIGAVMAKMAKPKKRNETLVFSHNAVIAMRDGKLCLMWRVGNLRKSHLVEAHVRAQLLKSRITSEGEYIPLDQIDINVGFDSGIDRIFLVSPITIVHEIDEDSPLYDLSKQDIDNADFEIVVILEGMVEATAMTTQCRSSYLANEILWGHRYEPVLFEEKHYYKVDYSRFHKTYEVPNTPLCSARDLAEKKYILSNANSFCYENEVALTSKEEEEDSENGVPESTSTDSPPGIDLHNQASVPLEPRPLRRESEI
Active calls of the source: *; i = inactive; . = no result shown. Rows were chosen to be rich in hits. Some 3.7% of all compounds tested hit in one or more screens of this group.

SMILES	KCNQ1 pot	KCNQ1 inh	KCNK9 inh	KCNK3 block	hERG protect	Kir21 inh
NS(=O)(=O)c1cccc(NS(=O)(=O)c2ccc3ccccc3c2)c1	i	i	i	i	-3	-1.8
Nn1cnc2c(c1=O)C1(CCCCC1)Cc1ccccc1-2	i	i	i	i	-8	-0.06
COc1ccccc1C(=O)ON=C1c2ccccc2-c2ccccc21	i	i	-8.1*	i	-19	1.8
Cc1ccc(Oc2ccccc2/C=C2\SC(=O)N(C)C2=O)cc1	i	6*	i	i	-14	-0.59
Cc1c(C(=O)NC2CCN(Cc3ccccc3)C2)oc2ccc(Br)cc12 (stereo not drawn)	i	i	i	i	-18	-10*
CCOc1cc(/C=C(\C#N)C(=O)Nc2cccc(C(=O)O)c2)cc(Br)c1OC(=O)c1ccc(OC)cc1	i	i	i	i	-8	-5.3*
CC(C)C(C)NC(=O)CSc1nc2scc(-c3ccco3)c2c(=O)n1-c1ccccc1 (stereo not drawn)	i	i	-6.8*	i	-4	-0.26
COC(=O)Cc1ccc(NC(=S)NCc2ccccc2OC)cc1	i	i	i	i	-7	-0.02
O=C1/C(=C/c2cccs2)CCC/C1=C\c1cccs1	i	i	i	i	-12	0.02
CN(Cc1ccccc1N1CCCC1)C(=O)c1cc2cc(Cl)ccc2o1	.	.	.	-9.5*	.	.
CC(C)(C)c1cc(/C=N/NC(=O)C[n+]2ccccc2)cc(C(C)(C)C)c1O	i	i	i	i	-3	1.6
Cc1nc2ccccc2n1Cc1ccc(Cl)cc1	i	6*	i	i	-5	1.2
CN(CCOc1cccc(C(F)(F)F)c1)Cc1ccccc1	i	i	i	i	-13	1.3
CCOC(=O)C1CCN(c2cc3c(cc2NC(=O)c2ccc(OC)c(OC)c2)n(C)c(=O)n3C)CC1	i	i	-6.8*	i	-7	2.3
CCC(C)(C)NC(=O)C1CCCN(S(=O)(=O)c2ccc3c(c2)CC(C)N3C(=O)C2CC2)C1 (stereo not drawn)	i	i	i	i	-9	-0.17
Cn1c(=O)c2cc3ccccc3nc2n(C)c1=O	i	i	i	i	-1	0.42
O=c1c2ccc(Cl)cc2nc(-c2cccc(C(F)(F)F)c2)n1O	136*	i	i	i	75*	-1.3
FC(F)(F)c1cccc(-n2c(Cn3nnc4ccccc43)n[nH]c2=S)c1	i	i	i	i	-3	0.24
O=C(CN1CCCCCC1)Nc1ccc(Oc2ccccc2)cc1	19*	i	i	i	18*	-2
Cc1cc([N+](=O)[O-])ccc1-c1ccc(C2Nc3ccccc3C(=O)N2O)o1 (stereo not drawn)	13*	i	i	i	2	-1.4
Cc1ccc(Nc2nc(-c3cccs3)cs2)nc1	i	i	i	i	6.1*	0.51
Nc1ncnc2c1ncn2[C@@H]1O[C@H](CNC(=O)[C@@H](N)COCc2ccccc2)[C@@H](O)[C@H]1O	.	.	.	i	.	.
CCCOc1ccc(-c2nc(OC)c3ccccc3n2)cc1	i	i	-6.6*	i	-3	0.93
O=C(NC(=S)Nc1ccccc1N1CCCCC1)c1ccco1	i	i	i	i	14*	0.68
COCCOC(=O)/C(=C/c1ccc(OC(=O)c2ccccc2)cc1)C(C)=O	13*	i	i	i	-20	-14*
SMILES	KCNQ1 pot	KCNQ1 inh	KCNK9 inh	KCNK3 block	hERG protect	Kir21 inh
CC(C)(C)C(=O)C(C(c1ccccc1)N1CCOCC1)N1CCOCC1 (stereo not drawn)	.	.	.	i	.	.
CC(=O)C[C@H]1c2cc(C(F)(F)F)ccc2S(=O)(=O)N1c1ccccc1	i	i	i	i	-9	0.56
CCCN(CCC)S(=O)(=O)c1ccc(C(=O)NCc2ccco2)cc1	i	i	i	i	-3	0.85
CC(C)N1CC=C2C(C#N)=C(N)C(C#N)(C#N)[C@H](c3ccoc3)[C@H]2C1	i	7*	i	.	-12	-4.3
N#CCCN1CCN(C(=S)c2ccc(-c3cc(Cl)ccc3Cl)o2)CC1	i	i	-7.8*	i	-4	1.2
O=C(C1CC1)N1CCC(C(O)(c2ccccc2)c2ccccc2)CC1	i	i	i	i	-17	-0.06
